# KCNK3 inh – human KCNK3 channel inhibitors, primary screen, CHO cells, FluxOR thallium flux, B-score; 0.84% of 340,000 active; FluxOR fluorescence; active compounds read low; B-score at 10 µM;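 active means B-score under library mean minus 4 SD, starting fluorescence ratio at most library mean plus 5 SD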;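 further: more negative B-score means stronger inhibition of thallium flux through KCNK3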
# Kir21 inh – inhibitors of mouse Kir2.1 inward-rectifier potassium channel. HEK293-Kir2.1, FluxOR thallium flux fluorescence; active compounds read low. B-score at 10 µM. 0.85% of 310,000 active. AID 1672, 2009;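 active means fluorescence ratio B-score at or below minus 3 SD of library scores, with starting-brightness B-score within 2 SD, cut at about -4.2 in these data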;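 further: channel flux triggered by added potassium and thallium sulfate stimulus; B-score of peak minus minimum fluorescence over baseline after thallium stimulus; more negative B-score means stronger Kir2.1 block with less thallium influx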
# hERG protect – hERG rescue from dofetilide block, primary screen, cell-based, CHO-hERG, FluxOR thallium flux, dofetilide IC70; dofetilide IC70 present; activation (rescue from dofetilide block), less the hit threshold, % at 10 µM; 0.51% of 310,000 active; AID 1511, 2009;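 active means activation above the mean of controls blocked by dofetilide plus 5 SD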;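 further: thallium influx through hERG after potassium depolarization seen as dye fluorescence rise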
# KCNQ1 block – inhibitors of human KCNQ1 channel, primary screen, cell-based, thallium flux, high-throughput; 1.3% of 310,000 active; B-score at 10 µM; CHO-K1 KCNQ1, FluxOR thallium flux fluorescence; active compounds read high; Potassium voltage-gated channel subfamily KQT member 1 (Homo sapiens), P51787;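 active means compounds whose thallium flux B-score, printed positive for inhibition, exceeds three library SD while starting fluorescence stays within three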;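 further: channel opened by potassium depolarization with thallium stimulus after 20 min compound exposure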
# KCNK9 block – KCNK9 potassium channel inhibitors, primary screen, HEK293 cells, thallium flux; 1.2% of 310,000 active; Potassium channel subfamily K member 9 (Homo sapiens), Q9NPC2; B-score at 10 µM; AID 488922, 2010; FluxOR thallium flux fluorescence; active compounds read low;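 active means ratio B-score over 3 SD below the library mean, with starting fluorescence within 5 SD of its mean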;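 further: negative B-score means less thallium flux so channel inhibition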
# Target sequence (Q9NPC2 whole entry, looked up): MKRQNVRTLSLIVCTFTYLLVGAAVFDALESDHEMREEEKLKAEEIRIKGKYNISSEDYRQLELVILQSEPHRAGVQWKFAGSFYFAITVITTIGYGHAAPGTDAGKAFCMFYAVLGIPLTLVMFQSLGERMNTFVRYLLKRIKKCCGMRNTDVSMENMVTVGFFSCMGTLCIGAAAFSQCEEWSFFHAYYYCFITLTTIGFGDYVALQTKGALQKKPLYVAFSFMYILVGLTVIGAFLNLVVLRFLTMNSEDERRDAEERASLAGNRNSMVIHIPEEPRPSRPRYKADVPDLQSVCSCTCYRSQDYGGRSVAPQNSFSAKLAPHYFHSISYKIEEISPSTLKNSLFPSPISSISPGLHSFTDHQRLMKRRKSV
# KCNQ1 act – potentiators or activators of KCNQ1 channel, primary screen, cell-based, thallium flux, high-throughput | B-score at 10 µM | CHO-K1 KCNQ1, thallium flux FluxOR fluorescence; active compounds read high | 0.35% of 310,000 active;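 active means fluorescence ratio B-score, a plate-corrected score, at least three library SD, with initial intensity B-score within 5 SD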
#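 Assay system: CHO-K1 cells stably expressing KCNQ1; Medium: assay buffer with matched DMSO; Also added: K+/Tl+ depolarizing stimulus; Dosing: single dose; Timing: dye 90 min, compound 20 min, room temperature; Measured by: kinetic FluxOR thallium fluorescence, 10-s 1-Hz baseline, 110-s post-stimulus read; Read-out: peak-minus-minimum fluorescence over initial fluorescence, negative-control normalized, B-scored.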
# KCNK9 block conf – KCNK9 potassium channel inhibitors, confirmation, HEK293 cells, thallium flux, duplicate; FluxOR thallium flux fluorescence; AID 492992, 2010; shares compounds with KCNK9 block; 43% of 4,900 active; inhibition, % at 10 µM;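 active means thallium signal inhibited by more than 5 SD of the compound-free buffer control wells, on both duplicate plates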;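 further: 0% = assay buffer control wells without compound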
# Kir21 sel – mouse Kir2.1 channel inhibition, confirmation, selectivity assay for KCNK9 modulator project, cell-based, HEK293, thallium flux; Kir2.1 cells, FluxOR thallium flux fluorescence; AID 492993, 2010; inhibition, % at 10 µM; shares compounds with KCNK9 block; 4% of 4,900 active;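 active means thallium signal drop more than 5 SD beyond the mean of the no-compound control wells, seen in both duplicate plates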;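 further: signal is fluorescence rise after thallium addition divided by baseline fluorescence; plate controls were assay buffer only for no effect and full block by chlorpromazine control for full effect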
# KCNK9 uninduced – thallium flux in non-induced HEK293 cells, confirmation, counter-screen for KCNK9 inhibitor project, cell-based, second counter screen, non-induced KCNK9-HEK293 | FluxOR thallium flux | shares compounds with KCNK9 block | inhibition, % at 10 µM | 40% of 4,900 active;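 active means thallium signal drop beyond 5 SD of the untreated control mean, on both duplicate plates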;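 further: plate controls were buffer only IC0 wells for no effect and SID17386958 at its maximal inhibitory level for full effect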
# An asterisk follows results filed as active; i = inactive; nt = no result shown. An excerpt weighted towards active compounds, which were near 3.7% of everything screened.
SMILES,KCNK3 inh,Kir21 inh,hERG protect,KCNQ1 block,KCNK9 block,KCNQ1 act,KCNK9 block conf,Kir21 sel,KCNK9 uninduced
COc1ccc(/C=C/c2nc3ccccc3n2Cc2ccc(OC)c(OC)c2)cc1,i,-2.19,-3.2,i,-8.12*,i,58.5%*,i,33.0%*
CN(C)c1ccc(NC(=O)Nc2cccc(Cl)c2)cc1,i,-2.78,-12.4,i,i,i,nt,nt,nt
CCOC(=O)C1=CN(Cc2ccc(OC)cc2)C=C(C(=O)OCC)C1c1cccs1,i,-1.33,-2.0,i,-18.6*,i,72.5%*,i,41.0%*
CN(C(=O)COC(=O)c1nn(C)c(=O)c2ccccc12)c1c(N)n(Cc2ccccc2)c(=O)[nH]c1=O,i,1.13,-10.3,i,i,i,nt,nt,nt
O=C(NC(=S)N1CCOCC1)C12CC3CCC(CC(C3)C1)C2,i,1.26,-3.6,i,i,i,nt,nt,nt
CCOC(=O)C1CCN(S(=O)(=O)c2ccc(C)cc2)CC1,i,-0.05,-3.7,i,i,i,nt,nt,nt
O=C(CSc1nc2ccccc2[nH]1)N1CCCCC1,i,0.03,-4.5,i,i,i,nt,nt,nt
CNS(=O)(=O)c1cccc(C(=O)OCc2cc(Cl)cc3c2OCOC3)c1,i,-0.27,-8.8,i,-12.6*,i,48.5%*,i,i
O=c1cc(Cl)c(-c2ccccc2)nn1Cc1ccc(Cl)cc1,i,0.69,-4.1,i,i,i,nt,nt,nt
Cc1noc(C)c1C(=O)Nc1ccc(-c2nnc3n2CCCCC3)cc1,i,nt,nt,nt,nt,nt,nt,nt,nt
Cc1cccc(NC(=O)CN2CCC(C(=O)c3ccc4c(c3)OCCO4)CC2)c1,i,1.59,-9.9,i,i,i,i,i,i
COc1ccc(/C=C(\C#N)C(=O)NCCc2ccccc2)cc1OCc1ccccc1,i,0.6,-18.6,i,i,i,i,i,i
COc1ccc(NC(=S)N(CCc2c(C)[nH]c3ccc(C)cc23)Cc2ccco2)cc1,i,-0.05,-17.3,i,i,i,nt,nt,nt
CCn1c(SCC(=O)NC2CCCCC2)nnc1-c1cc2cccc(OC)c2o1,i,-1.17,-9.4,i,i,i,i,i,i
COc1cc(Cl)cc2c1Sc1ccccc1/C2=C/CCN(C)C,i,-12.7*,-19.4,i,i,i,i,i,i
COc1ccc(-n2nc(C(=O)NCC(=O)Nc3cccc(Cl)c3)c3ccccc3c2=O)cc1OC,i,-1.6,-2.7,i,i,i,nt,nt,nt
Cc1sc2ncnc(N3CCC(C(=O)N(CC(C)C)c4nc5ccccc5s4)CC3)c2c1C,i,-0.71,-6.3,i,i,i,nt,nt,nt
COc1ccccc1NC(=O)C(=O)NCC(c1ccco1)N1CCc2ccccc2C1 (stereo unspecified),i,1.21,-6.4,i,i,i,i,i,i
CCOC(=O)c1cc2occc2n1Cc1ccc(F)cc1,i,0.62,-7.8,i,-8.28*,i,i,i,30.0%*
COc1ccc(S(=O)(=O)N(C)C[C@H]2Oc3ccc(NC(=O)c4ccncc4)cc3C(=O)N([C@H](C)CO)C[C@@H]2C)cc1,i,nt,nt,nt,nt,nt,nt,nt,nt
Cc1cc(S(=O)(=O)N2CCN(Cc3ccccc3)CC2)c(C)s1,i,-2.1,-8.8,i,i,i,i,i,i
Cc1nn(-c2ccccn2)c2c1C(=O)C(Br)CC2 (stereo unspecified),i,nt,nt,nt,nt,nt,nt,nt,nt
CCc1cc(C(=O)N2CCCC(N3CCN(c4cccc(C(F)(F)F)c4)CC3)C2)n(C)n1 (stereo unspecified),i,1.46,-9.3,i,i,i,i,i,i
CCn1c(SCC(=O)N(C)C)nc2cc(S(=O)(=O)N3CCOCC3)ccc21,i,1.31,-13.8,i,i,i,nt,nt,nt
O=C(N/N=C/c1ccc([N+](=O)[O-])cc1)c1ccc(COc2ccccc2-c2ccccc2)cc1,i,0.72,-12.9,i,i,i,nt,nt,nt
SMILES,KCNK3 inh,Kir21 inh,hERG protect,KCNQ1 block,KCNK9 block,KCNQ1 act,KCNK9 block conf,Kir21 sel,KCNK9 uninduced
COc1ccc(C(=O)/C=C/c2ccc(OC)c(COc3ccccc3F)c2)cc1,i,1.88,-9.2,i,-16*,i,70.0%*,i,31.0%*
O=C(Cc1coc2ccc3ccccc3c12)NCc1ccccc1,i,-1.1,-11.4,i,i,i,nt,nt,nt
Cc1ccc(OCCn2cnc3cc([N+](=O)[O-])ccc3c2=O)cc1,i,1.14,-19.2,i,i,i,i,i,i
COc1cccc(C(=O)Nc2ccc(-n3nncc3C(C)(C)C)cc2)c1,i,-0.02,-8.6,i,i,i,nt,nt,nt
C=CCc1ccc(OCCOCCN(C)C)c(OC)c1,i,-0.24,-3.0,i,i,i,nt,nt,nt
CC(C)(CSc1ccccn1)NS(=O)(=O)c1ccccc1,i,-1.15,-5.7,i,i,i,nt,nt,nt
CN(Cc1ccccc1)C(=O)c1ccc(NC(=O)Cc2ccc(NC(=O)C3CCCN(S(=O)(=O)c4cccc([N+](=O)[O-])c4)C3)cc2)cc1 (stereo unspecified),i,nt,nt,nt,nt,nt,nt,nt,nt
c1ccc(Cc2noc(CN3CCN(Cc4ccc5c(c4)OCO5)CC3)n2)cc1,i,-1.11,-11.4,i,i,i,i,i,i
COc1cccc(C(=O)N2c3ccccc3Sc3ccccc32)c1,i,-0.83,-8.2,i,-10.5*,i,58.0%*,i,47.5%*
Cc1ccc(N(C(=O)CNC(=O)c2ccco2)C(C(=O)NC2CCCCC2)c2cccnc2)cc1 (stereo unspecified),i,0.13,-5.3,i,i,i,nt,nt,nt

# Screening results from PubChem BioAssay.
